Assay results: ChEMBL document CHEMBL3102736, “Synthesis and evaluation of cytotoxic activities of new guanidines derived from carbazoles” (Bioorg Med Chem Lett, 2014)
Activity calls are given as the source filed them. The calls are words filed in the database; no cut-off is given here.

Tests used:
KB [1] = experiment: Cytotoxicity against human KB cells at 10^-6 M after 72 hrs by MTS assay; assay type: functional
Outline: (§1)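 KB and MRC5-SV2 cells grown in D-MEM with 10% fetal calf serum and antibiotics under 5% CO2. Seeded at 650–2000 cells/well and dosed 24 h later at 10^-6 or 10^-5 M from DMSO (1% final). After 72 h, MTS added for 3 h at 37 °C, then A490 read. % inhibition = (1 − OD treated/OD control) × 100.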

MRC5 [2] = experiment: Cytotoxicity against human MRC5 cells at 10^-5 M after 72 hrs by MTS assay; assay type: functional, cell-based; outline: as §1
KB [3] = experiment: Cytotoxicity against human KB cells at 10^-5 M after 72 hrs by MTS assay; assay type: functional; outline: as §1
MCF7 [4] = experiment: Cytotoxicity against human MCF7 cells at 10^-5 M after 72 hrs by MTS assay; assay type: functional, cell-based
Outline: (§2)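 HCT116, MCF7 and PC3 cells grown in RPMI with 10% fetal calf serum and antibiotics under 5% CO2. Seeded at 650–2000 cells/well and dosed 24 h later at 10^-6 or 10^-5 M from DMSO (1% final). After 72 h, MTS added for 3 h at 37 °C, then A490 read. % inhibition = (1 − OD treated/OD control) × 100.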

HCT-116 [5] = experiment: Cytotoxicity against human HCT116 cells at 10^-6 M after 72 hrs by MTS assay; assay type: functional, cell-based; outline: as §2
DNA [6] = experiment: Binding affinity to calf thymus DNA at 10^-4 M by UV-Visible spectrophotometry; assay type: nucleic-acid assay; details: Bos taurus
Outline: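 Compound working solution at 10^-4 M (diluted from DMSO stock in 0.01 M Tris) in Tris buffer (0.01 M, pH 7.4) at 37 °C. UV-Vis absorption spectra (230–500 nm) recorded without and with calf thymus DNA at a fixed 100 µg/mL.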

HL-60 = experiment: Cytotoxicity against human HL60 cells after 72 hrs by MTS assay; assay type: functional, cell-based; details: HL-60, 72 h
Outline: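 HL60 cells cultured in supplemented RPMI (10% fetal calf serum) under 5% CO2. Seeded at 650–2000 cells/well and treated 24 h later with compound from DMSO (1% final), 0.5 nM–10 µM. After 72 h, MTS added for 3 h at 37 °C, then A490 read. IC50 taken as 50% inhibition of proliferation; separate duplicate experiments.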

PC-3 [7] = experiment: Cytotoxicity against human PC3 cells at 10^-6 M after 72 hrs by MTS assay; assay type: functional, cell-based; outline: as §2
PC-3 [8] = experiment: Cytotoxicity against human PC3 cells at 10^-5 M after 72 hrs by MTS assay; assay type: functional, cell-based; outline: as §2
DNA [9] = experiment: Binding affinity to calf thymus DNA at 10^-4 M by fluorescence assay; assay type: nucleic-acid assay; details: Bos taurus
Outline: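 Fluorescence titration at 37 °C in 0.01 M Tris, pH 7.4. Compound working solution at 10^-4 M (diluted from a 10^-2 M DMSO stock); calf thymus DNA added at increasing levels across 25–100 µg/mL. Excitation at 290 nm, emission recorded over 330–390 nm.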

HCT-116 [10] = experiment: Cytotoxicity against human HCT116 cells at 10^-5 M after 72 hrs by MTS assay; assay type: functional, cell-based; outline: as §2
MCF7 [11] = experiment: Cytotoxicity against human MCF7 cells at 10^-6 M after 72 hrs by MTS assay; assay type: functional, cell-based; outline: as §2
MRC5 [12] = experiment: Cytotoxicity against human MRC5 cells at 10^-6 M after 72 hrs by MTS assay; assay type: functional, cell-based; outline: as §1

SMILES	Activity (DNA [6])	Activity (DNA [9])	inhibition at 1 µM (KB [1]) [%]	Activity (MRC5 [2])	inhibition at 10 µM (KB [3]) [%]	Activity (MCF7 [4])	Activity (HCT-116 [5])	IC50 (HL-60) [µM]	Activity (PC-3 [7])	Activity (PC-3 [8])	Activity (HCT-116 [10])	Activity (MCF7 [11])	Activity (MRC5 [12])
CCC(CC)N/C(N)=N/c1cc(C)c2[nH]c3ccc(Br)cc3c2c1C	Active	Active	15	Active	100	Active	inactive	3.1	inactive	Active	Active	inactive	inactive
CCOC(=O)Oc1ccc2[nH]c3c(C)cc(N=C(N)N)c(C)c3c2c1	–	–	0	–	73	–	–	–	–	–	–	–	–
Cc1cc(/N=C(\N)NC(C)(C)C)c(C)c2c1[nH]c1ccc(Br)cc12	–	Active	16	–	100	–	–	4	–	–	–	–	–

More lines, main results first:

Activity (DNA [6])	Activity (DNA [9])	SMILES	inhibition at 1 µM (KB [1]) [%]	Activity (MRC5 [2])	inhibition at 10 µM (KB [3]) [%]	Activity (MCF7 [4])	Activity (HCT-116 [5])	IC50 (HL-60) [µM]	Activity (PC-3 [7])	Activity (PC-3 [8])	Activity (HCT-116 [10])	Activity (MCF7 [11])	Activity (MRC5 [12])
–	Active	CCCN/C(N)=N/c1cc(C)c2[nH]c3ccccc3c2c1C	18	–	91	–	–	–	–	–	–	–	–
–	Active	CCCCN/C(N)=N/c1cc(C)c2[nH]c3ccc(Br)cc3c2c1C	26	–	100	–	–	3.5	–	–	–	–	–
–	Active	CCCCN/C(N)=N/c1cc(C)c2[nH]c3ccccc3c2c1C	5	–	98	–	–	–	–	–	–	–	–
